In ChEMBL document CHEMBL4196040, “Discovery of carbazole carboxamides as novel RORγt inverse agonists” (Eur J Med Chem, 2018):

Columns and labels:
[1] = target: T1, Nuclear receptor ROR-gamma (Homo sapiens, UniProt P51449); experiment: Inverse agonist activity at APC-labeled RORgammat LBD (unknown origin) assessed as inhibition of N-(2-chloro-6-fluorobenzyl)-N-((20-methoxy-[1,10-biphenyl]-4-yl)methyl)benzenesulfonamide -induced co-activator europium-labeled SRC1 peptide recruitment after 1 hr by LANCE-FRET assay
T1 sequence (P51449 whole entry): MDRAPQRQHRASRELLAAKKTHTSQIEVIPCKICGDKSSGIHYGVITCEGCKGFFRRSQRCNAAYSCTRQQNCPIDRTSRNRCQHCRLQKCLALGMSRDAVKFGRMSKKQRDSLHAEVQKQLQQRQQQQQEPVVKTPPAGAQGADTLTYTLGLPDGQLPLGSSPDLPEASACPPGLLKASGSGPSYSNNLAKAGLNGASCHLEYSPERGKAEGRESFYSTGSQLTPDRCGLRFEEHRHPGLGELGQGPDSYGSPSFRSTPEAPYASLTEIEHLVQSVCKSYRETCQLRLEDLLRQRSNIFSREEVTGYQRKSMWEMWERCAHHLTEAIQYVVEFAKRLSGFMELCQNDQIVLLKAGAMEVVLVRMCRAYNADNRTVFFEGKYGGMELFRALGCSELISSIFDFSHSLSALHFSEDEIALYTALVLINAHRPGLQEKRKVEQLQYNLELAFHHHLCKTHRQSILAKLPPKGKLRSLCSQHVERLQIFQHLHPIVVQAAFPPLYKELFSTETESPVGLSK

[2] = target: T2, Nuclear receptor ROR-gamma (Homo sapiens) (UniProt P51449); experiment: Agonist activity at APC-labeled RORgammat LBD (unknown origin) assessed as co-activator europium-labeled SRC1 peptide recruitment after 1 hr by LANCE-FRET assay relative to control
T2 sequence (whole entry): T1 sequence (P51449 whole entry)

[3] = Inhibition of mouse splenocytes-derived CD4+ Th17 cell differentiation assessed as reduction in IL-17 production at 0.3 uM by flow cytometry relative to control; assay type: functional
Outline: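 CD4+ T cells were taken from mouse splenocytes by negative selection and skewed to Th17 over 4 days with anti-CD3 0.25 μg/mL, anti-CD28 1 μg/mL, anti-IFN-γ and anti-IL-4 2 μg/mL each, TGF-β 5 ng/mL and IL-6 20 ng/mL. Compound or DMSO was added on day 0. IL-17+ CD4+ cells were measured by intracellular staining and flow cytometry.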

[4] = Intrinsic clearance in mouse liver microsomes; assay type: ADME, microsome

Row | SMILES | IC50 ([1]; read-out: IC50) | other results
1 | CCn1c2c(c3cc(C(=O)NCc4ccc(S(=O)(=O)CC)cc4)ccc31)CCC2 | 1320 nM | –
2 | CCS(=O)(=O)c1ccc(CNC(=O)c2ccc3c(c2)c2ccccc2n3CC2CCCCC2)cc1 | 33.5 nM | Emax [2]: 54%
3 | CCS(=O)(=O)c1ccc(CNC(=O)c2ccc3c(c2)c2ccccc2n3CC(C)C)cc1 | 69.6 nM | –
4 | CCn1c2ccccc2c2cc(NC(=O)Cc3ccc(S(=O)(=O)CC)cc3)ccc21 | 170 nM | –
5 | CCS(=O)(=O)c1ccc(CNC(=O)c2ccc3c(c2)c2ccccc2n3CC2CC2)cc1 | 81.9 nM | –
6 | CCn1c2ccccc2c2cc(C(=O)NCc3ccc(S(=O)(=O)CC)cn3)ccc21 | 1220 nM | –
7 | CCn1c2c(c3cc(C(=O)NCc4ccc(S(=O)(=O)CC)cc4)ccc31)CCCC2 | 426 nM | –
8 | CCS(=O)(=O)c1ccc(CNC(=O)c2ccc3[nH]c4ccccc4c3c2)cc1 | 5400 nM | –
9 | CCS(=O)(=O)c1ccc(CNC(=O)c2ccc3c(c2)c2ccccc2n3CC2CCC2)cc1 | 54.9 nM | –
10 | CCn1c2ccccc2c2cc(C(=O)NCc3ccc(S(=O)(=O)NC)cc3)ccc21 | 313 nM | –
11 | CCn1c2ccccc2c2cc(C(=O)NCC(C)NC(=O)Cc3ccc(S(=O)(=O)CC)cc3)ccc21 (centres undefined) | – | IC50 [1]: Not Active
12 | CCn1c2ccc(C(=O)NCc3ccc(S(=O)(=O)CC)cc3)cc2c2ncccc21 | 3000 nM | –
13 | CCCS(=O)(=O)c1ccc(CNC(=O)c2ccc3c(c2)c2ccccc2n3CC)cc1 | 1450 nM | –
14 | CCn1ccc2cc(C(=O)NCc3ccc(S(=O)(=O)CC)cc3)ccc21 | 5160 nM | –
15 | CCS(=O)(=O)c1ccc(CNC(=O)c2ccc3c(c2)c2ccccc2n3C(C)C)cc1 | 358 nM | –
16 | CCCn1c2ccccc2c2cc(C(=O)NCc3ccc(S(=O)(=O)CC)cc3)ccc21 | 138 nM | –
17 | CCn1c2ccc(F)cc2c2cc(C(=O)NCc3ccc(S(=O)(=O)CC)cc3)ccc21 | 156 nM | inhibition at 0.3 µM [3]: 45.9%; CLint [4]: 0.348 mL/min/g
18 | CCn1c2ccccc2c2cc(NC(=O)NCc3ccc(S(=O)(=O)CC)cc3)ccc21 | 16200 nM | –
19 | CCn1c2ccc(C)cc2c2cc(C(=O)NCc3ccc(S(=O)(=O)CC)cc3)ccc21 | 47.8 nM | inhibition at 0.3 µM [3]: 43.6%; CLint [4]: 0.368 mL/min/g
20 | CCn1c2ccccc2c2cc(C(=O)NCc3ccc(S(=O)(=O)CC)cc3)ccc21 | 167 nM | inhibition at 0.3 µM [3]: 40%; CLint [4]: 0.305 mL/min/g
21 | CCn1c2ccccc2c2cc(NC(=O)CNC(=O)Cc3ccc(S(=O)(=O)CC)cc3)ccc21 | 7670 nM | –
22 | CCn1c(C)c(C)c2cc(C(=O)NCc3ccc(S(=O)(=O)CC)cc3)ccc21 | 914 nM | –
23 | CCn1c2ccccc2c2cc(C(=O)NCc3ccc(S(C)(=O)=O)cc3)ccc21 | 1100 nM | –
24 | CCS(=O)(=O)c1ccc(CNC(=O)c2ccc3c(c2)c2ccccc2n3C)cc1 | 566 nM | –
25 | CCn1c2ccc(Cl)cc2c2cc(C(=O)NCc3ccc(S(=O)(=O)CC)cc3)ccc21 | 58.5 nM | inhibition at 0.3 µM [3]: 58.8%; CLint [4]: 0.197 mL/min/g
